Experiments:
Human gammaherpesvirus 4 [1] = assay: Inhibition of TPA-induced EBV-EA activation in Raji cells at 100 mol ratio/TPA relative to control; values are per cent of control
Human gammaherpesvirus 4 [2] = assay: Inhibition of TPA-induced EBV-EA activation in Raji cells at 1000 mol ratio/TPA relative to control; values are per cent of control
Human gammaherpesvirus 4 [3] = assay: Inhibition of TPA-induced EBV-EA activation in Raji cells at 500 mol ratio/TPA relative to control; values are per cent of control
Raji = assay: Cell viability in Raji cells at 1000 mol ratio/TPA relative to control; format: functional, Homo sapiens
Procedure, shortened: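 Raji cells under the EBV-EA induction conditions (n-butyric acid 4 mmol plus TPA 32 pmol, 48 h, 37 C), with test compound added in DMSO at 1000 mol ratio to TPA. Viability was assayed by Trypan blue staining and reported as a percentage.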

Human gammaherpesvirus 4 [4] = assay: Inhibition of TPA-induced EBV-EA activation in Raji cells at 10 mol ratio/TPA relative to control; values are per cent of control
Mus musculus [5] = species on record: Mus musculus; assay: Suppression of DMBA/TPA-induced papilloma-formation in ICR mouse within 10 week; format: functional
Mus musculus [6] = species on record: Mus musculus; assay: Toxicity in ICR mouse with DMBA/TPA-induced papilloma; format: organism-based; conditions: in vivo
Procedure, shortened: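 Specific pathogen-free female ICR mice, 6 weeks old, in three groups of 15. Shaved backs were initiated topically with DMBA (390 nmol) in 0.1 ml acetone. From one week later, TPA (1.7 nmol) in 0.1 ml acetone was applied to the skin twice weekly. Treated groups also received 85 nmol of test agent with TPA. Mice were followed to week 20.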

Mus musculus [7] = species on record: Mus musculus; assay: Suppression of DMBA/TPA-induced papilloma-formation in ICR mouse at 85 nmol within 10 week; format: functional

SMILES	level, % of control (Human gammaherpesvirus 4 [1]) [%]	level, % of control (Human gammaherpesvirus 4 [2]) [%]	level, % of control (Human gammaherpesvirus 4 [3]) [%]	Activity (Raji) [%]	level, % of control (Human gammaherpesvirus 4 [4]) [%]	Activity (Mus musculus [5]) [%]	Activity (Mus musculus [6])	Activity (Mus musculus [7]) [%]
C[C@@H]([C@H]1CC[C@@]2(C)C3=C(CC[C@]12C)[C@@]1(C)CC[C@H](O)C(C)(C)[C@@H]1CC3)[C@H]1C[C@H](O)C(C)(C)O1 [INONOTSUOXIDE A]	71.3	6.3	42	70	94.3	–	–	–
CC(C)=CC[C@@H](O)[C@@H](C)[C@H]1CC[C@@]2(C)C3=C(CC[C@]12C)[C@@]1(C)CC[C@H](O)C(C)(C)[C@@H]1CC3 [INOTODIOL]	66.1	2.4	37.6	70	93.1	<30	Non-toxic	–
CC(C)=CCC[C@@H](C(=O)O)[C@H]1CC[C@@]2(C)C3=C(CC[C@]12C)[C@@]1(C)CC[C@H](O)C(C)(C)[C@@H]1CC3 [TRAMETENOLIC ACID]	75.4	9.2	45	70	98.6	–	–	–
CC(=O)O[C@H]1CC[C@]2(C)C3=C(CC[C@H]2C1(C)C)[C@]1(C)CC[C@H]([C@@H](CCC=C(C)C)C(=O)O)[C@@]1(C)CC3 [ACETYL TRAMETENOLIC ACID]	79	12.7	47.8	70	100	–	–	–
CC(C)=CCC[C@@H](C)[C@H]1CC[C@@]2(C)C3=C(CC[C@]12C)[C@@]1(C)CC[C@H](O)C(C)(C)[C@@H]1CC3 [LANOSTEROL]	74.3	4.9	44.7	70	96.3	–	–	–
CC1(C)CC[C@]2(C(=O)O)CC[C@]3(C)C(=CC[C@@H]4[C@@]5(C)CC[C@H](O)C(C)(C)[C@@H]5CC[C@]43C)[C@@H]2C1 [OLEANOLIC_ACID]	–	–	–	–	–	–	Non-toxic	<30
CC(=O)O[C@H]1C[C@H]([C@@H](C)[C@H]2CC[C@@]3(C)C4=C(CC[C@]23C)[C@@]2(C)CC[C@H](OC(C)=O)C(C)(C)[C@@H]2CC4)OC1(C)C	–	–	–	70	–	–	–	–
